Laboratory results from ChEMBL document CHEMBL1152234, “Synthesis and antitumoral evaluation of indole alkaloid analogues containing an hexahydropyrrolo[1',2',3':1,9a,9]imidazo[1,2-a]indole skeleton” (2008).
Activity calls are given as the source filed them. The calls are words filed in the database; no cut-off is given here.

What was measured:
A549 = test: Cytotoxicity against human A549 cells after 48 hrs by sulforhodamine B assay; assay type: functional; settings: A549, 48 h; for CC50: read-out: LC50 (the source's name)
Method in brief: (§1)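 Cells seeded at 5×10^3 per well in RPMI and allowed to attach for 18 h in drug-free medium. Samples were added in 3:7 DMSO/H2O, with highest concentration 100 µM, and exposed for 48 h. Cells were fixed with cold TCA at 4 °C for 60 min, stained with 0.4% SRB and solubilized in Tris. OD was read at 490 nm. GI50, TGI and LC50 came from automated analysis following the NCI protocol.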

[1] = target: Epidermal growth factor receptor (Homo sapiens) (UniProt P00533); test: Inhibition of EGFR expressed in human HeLa cells at 10 ug/mL by AP1-luciferase reporter gene assay relative to control; assay type: cell-based
Chain of Epidermal growth factor receptor (Homo sapiens) (P00533 whole entry): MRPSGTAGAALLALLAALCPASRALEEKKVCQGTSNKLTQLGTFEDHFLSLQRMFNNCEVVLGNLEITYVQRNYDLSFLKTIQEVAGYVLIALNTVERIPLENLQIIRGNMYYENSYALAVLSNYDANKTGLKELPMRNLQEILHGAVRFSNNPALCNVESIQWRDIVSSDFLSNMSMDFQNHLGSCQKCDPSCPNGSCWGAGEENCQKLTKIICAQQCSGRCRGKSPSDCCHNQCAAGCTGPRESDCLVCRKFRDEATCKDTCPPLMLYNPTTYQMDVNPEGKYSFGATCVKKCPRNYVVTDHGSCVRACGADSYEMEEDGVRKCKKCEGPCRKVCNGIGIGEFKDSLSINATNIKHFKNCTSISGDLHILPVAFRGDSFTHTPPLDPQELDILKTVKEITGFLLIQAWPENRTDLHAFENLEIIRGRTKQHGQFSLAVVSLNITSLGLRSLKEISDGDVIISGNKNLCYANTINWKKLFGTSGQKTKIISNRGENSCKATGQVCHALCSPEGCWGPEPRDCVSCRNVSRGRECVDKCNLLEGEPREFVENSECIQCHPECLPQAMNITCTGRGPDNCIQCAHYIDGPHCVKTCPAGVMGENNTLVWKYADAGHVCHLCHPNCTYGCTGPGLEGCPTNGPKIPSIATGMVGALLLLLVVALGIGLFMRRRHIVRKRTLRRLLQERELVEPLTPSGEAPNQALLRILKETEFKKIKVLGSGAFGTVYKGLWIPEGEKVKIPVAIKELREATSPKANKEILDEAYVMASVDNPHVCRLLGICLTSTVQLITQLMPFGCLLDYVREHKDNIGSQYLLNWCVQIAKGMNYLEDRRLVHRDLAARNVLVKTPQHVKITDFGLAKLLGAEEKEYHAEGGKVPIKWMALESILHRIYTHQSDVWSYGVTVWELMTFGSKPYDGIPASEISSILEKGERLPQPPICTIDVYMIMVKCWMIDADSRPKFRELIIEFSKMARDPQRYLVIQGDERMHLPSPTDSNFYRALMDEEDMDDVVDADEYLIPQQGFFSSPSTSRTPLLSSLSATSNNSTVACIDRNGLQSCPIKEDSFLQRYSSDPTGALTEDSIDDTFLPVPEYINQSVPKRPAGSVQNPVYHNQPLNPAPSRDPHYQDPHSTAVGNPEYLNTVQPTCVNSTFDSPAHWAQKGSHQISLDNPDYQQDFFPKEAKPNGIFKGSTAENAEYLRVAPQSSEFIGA
Method in brief: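 AP1-luc stably transfected HeLa cells were grown in DMEM/10% FBS at 20,000 cells/well and set for 24 h. They were treated with 1% DMSO vehicle or compound (10, 2, 0.4, 0.08, 0.016 µg/mL) before stimulation with EGF at 25 ng/mL. Control inhibitor was AG-1478 at 20 µM. Survival was checked by calcein-AM (0.1 µM, 30 min, 37 °C), then luciferase read by luminescence. Values are % of control.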

HeLa = test: Inhibition of mitosis in human HeLa cells assessed as G2 checkpoint inhibition by ELISA; assay type: functional, cell-based
Method in brief: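 ELISA immunoassay in HeLa cells. Paclitaxel and vinblastine (each 1 µg/mL) were control inhibitors. Five fixed concentrations were tested (10, 2, 0.4, 0.08, 0.016 µg/mL). Inhibition and survival are given as % of controls.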

MDA-MB-231 [2] = test: Inhibition of histone deacetylase expressed in human MDA-MB-231 cells; assay type: cell-based
Method in brief: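 Cell extracts from MDA-MB-231 breast carcinoma served as enzyme source. Trichostatin A at 250 nM was the reference inhibitor. Test concentrations were 10, 2, 0.4, 0.08 and 0.016 µg/mL. Data are % inhibition relative to controls.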

MDA-MB-231 [3] = test: Cytotoxicity against human MDA-MB-231 cells after 48 hrs by sulforhodamine B assay; assay type: functional; settings: MDA-MB-231, 48 h; for CC50: read-out: LC50 (the source's name); method in brief: as §1
HT-29 = test: Cytotoxicity against human HT-29 cells after 48 hrs by sulforhodamine B assay; assay type: functional; settings: HT-29, 48 h; method in brief: as §1
[4] = target: Hypoxia-inducible factor 1-alpha (Homo sapiens) (UniProt Q16665); test: Inhibition of HIF1alpha expressed in human HeLa cells at 10 ug/mL by HIF1-luciferase reporter gene assay relative to control; assay type: cell-based
Chain of Hypoxia-inducible factor 1-alpha (Homo sapiens) (Q16665 whole entry, looked up): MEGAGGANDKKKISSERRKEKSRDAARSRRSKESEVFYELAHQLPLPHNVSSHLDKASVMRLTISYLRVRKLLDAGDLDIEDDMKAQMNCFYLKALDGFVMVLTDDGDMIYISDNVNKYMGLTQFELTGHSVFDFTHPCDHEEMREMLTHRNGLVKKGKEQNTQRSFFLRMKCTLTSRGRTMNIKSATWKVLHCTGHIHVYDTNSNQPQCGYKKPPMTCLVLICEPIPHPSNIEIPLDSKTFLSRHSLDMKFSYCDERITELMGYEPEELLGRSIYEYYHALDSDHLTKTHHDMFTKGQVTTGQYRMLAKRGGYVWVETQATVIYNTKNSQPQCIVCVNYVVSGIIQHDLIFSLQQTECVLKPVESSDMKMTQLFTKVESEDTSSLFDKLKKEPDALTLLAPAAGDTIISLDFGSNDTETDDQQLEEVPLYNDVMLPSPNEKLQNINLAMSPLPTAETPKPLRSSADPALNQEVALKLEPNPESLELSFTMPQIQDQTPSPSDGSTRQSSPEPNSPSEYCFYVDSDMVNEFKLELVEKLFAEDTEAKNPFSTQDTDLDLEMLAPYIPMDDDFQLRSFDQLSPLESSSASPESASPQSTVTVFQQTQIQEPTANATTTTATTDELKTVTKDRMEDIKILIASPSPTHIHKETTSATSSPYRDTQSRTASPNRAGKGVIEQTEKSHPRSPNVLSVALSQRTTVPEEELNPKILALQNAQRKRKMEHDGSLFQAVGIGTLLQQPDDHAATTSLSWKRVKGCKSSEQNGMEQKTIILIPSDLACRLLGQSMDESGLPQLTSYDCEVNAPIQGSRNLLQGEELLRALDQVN
Method in brief: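 HIF1-luc stably transfected HeLa cells were plated at 20,000 cells/well and set for 24 h. They were pretreated 30 min with 1% DMSO vehicle or compound (10, 2, 0.4, 0.08, 0.016 µg/mL), then given 50 µM deferoxamine as hypoxia mimetic for 24 h. Survival was measured by calcein-AM fluorescence (0.1 µM, 30 min, 37 °C), followed by luciferase luminescence. Reported as % of control.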

[5] = target: T1, Catenin beta-1 (Homo sapiens) (UniProt P35222); test: Inhibition of beta-catenin expressed in human SW480 cells by luciferase reporter gene assay
T1 sequence (whole entry): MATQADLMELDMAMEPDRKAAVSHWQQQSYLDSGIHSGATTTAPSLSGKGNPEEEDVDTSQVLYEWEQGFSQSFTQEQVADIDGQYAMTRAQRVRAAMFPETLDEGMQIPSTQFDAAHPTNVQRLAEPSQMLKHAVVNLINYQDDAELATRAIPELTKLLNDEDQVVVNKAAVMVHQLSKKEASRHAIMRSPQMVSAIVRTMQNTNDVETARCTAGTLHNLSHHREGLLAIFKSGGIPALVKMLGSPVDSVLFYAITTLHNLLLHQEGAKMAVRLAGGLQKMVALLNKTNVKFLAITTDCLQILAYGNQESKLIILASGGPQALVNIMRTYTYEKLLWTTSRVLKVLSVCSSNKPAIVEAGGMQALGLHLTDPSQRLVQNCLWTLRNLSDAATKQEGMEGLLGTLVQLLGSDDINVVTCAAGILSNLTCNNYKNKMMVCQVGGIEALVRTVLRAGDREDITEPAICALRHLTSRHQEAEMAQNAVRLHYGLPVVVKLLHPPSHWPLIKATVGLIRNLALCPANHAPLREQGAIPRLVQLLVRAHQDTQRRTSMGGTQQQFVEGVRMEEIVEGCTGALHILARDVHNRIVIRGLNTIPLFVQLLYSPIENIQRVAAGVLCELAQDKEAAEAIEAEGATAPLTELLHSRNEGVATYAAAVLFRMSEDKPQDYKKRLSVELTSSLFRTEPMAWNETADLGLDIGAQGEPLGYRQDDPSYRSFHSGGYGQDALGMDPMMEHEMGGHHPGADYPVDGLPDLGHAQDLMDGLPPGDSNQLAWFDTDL

## COC(=O)[C@@H]1C[C@@]2(Br)c3cc(Br)ccc3N3C(=N)C(C)(C)N1[C@H]32
A549
  GI50: > 100 µM
  TGI: > 100 µM
  CC50: > 100 µM
[1]
  inhibition: 45%
HeLa
  Activity: inactive
MDA-MB-231 [2]
  Activity: inactive
MDA-MB-231 [3]
  GI50: > 100 µM
  TGI: > 100 µM
  CC50: > 100 µM
HT-29
  GI50: > 100 µM
  LC50 (concentration killing 50% of cells): > 100 µM
  TGI: > 100 µM
[4]
  inhibition: 55%
[5]
  Activity: inactive

## COC(=O)[C@@H]1C[C@@]2(CC=C(C)C)c3ccccc3N3C(=N)[C@H](C(C)(C)C)N1[C@H]32
A549
  GI50: > 100 µM
  TGI: > 100 µM
  CC50: > 100 µM
[1]
  inhibition: 0%
HeLa
  Activity: inactive
MDA-MB-231 [2]
  Activity: inactive
MDA-MB-231 [3]
  GI50: 15.2 µM
  TGI: 26.2 µM
  CC50: 26.2 µM
HT-29
  GI50: > 100 µM
  LC50 (concentration killing 50% of cells): > 100 µM
  TGI: > 100 µM
[4]
  inhibition: 83%
[5]
  Activity: inactive

## COC(=O)[C@@H]1C[C@@]2(Br)c3cc(Br)ccc3N3C(=N)C4(CCCCC4)N1[C@H]32
A549
  GI50: 7.24 µM
  TGI: 10.8 µM
  CC50: 16.1 µM
[1]
  inhibition: 83%
HeLa
  Activity: inactive
MDA-MB-231 [2]
  Activity: inactive
MDA-MB-231 [3]
  GI50: 6.21 µM
  TGI: 8.49 µM
  CC50: > 100 µM
HT-29
  GI50: 7.45 µM
  LC50 (concentration killing 50% of cells): 14.1 µM
  TGI: 9.31 µM
[5]
  Activity: inactive

## COC(=O)[C@@H]1C[C@@]2(CC=C(C)C)c3ccccc3N3C(=N)C(C)(C)N1[C@H]32
A549
  GI50: 5.66 µM
  TGI: 28.3 µM
  CC50: 28.3 µM
[1]
  inhibition: 0%
HeLa
  Activity: inactive
MDA-MB-231 [2]
  Activity: inactive
MDA-MB-231 [3]
  GI50: 11 µM
  TGI: 28.3 µM
  CC50: 28.3 µM
HT-29
  GI50: 4.24 µM
  LC50 (concentration killing 50% of cells): 28.3 µM
  TGI: 28.3 µM
[4]
  inhibition: 73%
[5]
  Activity: inactive

## COC(=O)[C@@H]1C[C@@]2(Br)c3cc(Br)ccc3N3C(=N)[C@H](C(C)(C)C)N1[C@H]32
A549
  GI50: > 100 µM
  TGI: > 100 µM
  CC50: > 100 µM
[1]
  inhibition: 0%
HeLa
  Activity: inactive
MDA-MB-231 [2]
  Activity: inactive
MDA-MB-231 [3]
  GI50: > 100 µM
  TGI: > 100 µM
  CC50: > 100 µM
HT-29
  GI50: > 100 µM
  LC50 (concentration killing 50% of cells): > 100 µM
  TGI: > 100 µM
[4]
  inhibition: 73%
[5]
  Activity: inactive

## COC(=O)[C@@H]1C[C@H]2c3ccccc3N3C(=N)C4(CCCCC4)N1[C@@H]23
A549
  GI50: 9.23 µM
  TGI: 9.23 µM
  CC50: 9.23 µM
HeLa
  Activity: inactive
MDA-MB-231 [2]
  Activity: inactive
HT-29
  GI50: 9.23 µM
  LC50 (concentration killing 50% of cells): 9.23 µM
  TGI: 9.23 µM
[5]
  Activity: inactive

## COC(=O)[C@@H]1C[C@@]2(Br)c3ccccc3N3C(=N)[C@H](C(C)(C)C)N1[C@H]32
A549
  GI50: > 100 µM
  TGI: > 100 µM
  CC50: > 100 µM
[1]
  inhibition: 0%
HeLa
  Activity: inactive
MDA-MB-231 [2]
  Activity: inactive
MDA-MB-231 [3]
  GI50: 17.6 µM
  TGI: 25.5 µM
  CC50: 25.5 µM
HT-29
  GI50: > 100 µM
  LC50 (concentration killing 50% of cells): > 100 µM
  TGI: > 100 µM
[4]
  inhibition: 70%
[5]
  Activity: inactive

## C=CC[C@@]12C[C@@H](C(=O)OC)N3[C@@H]1N(C(=N)C31CCCCC1)c1ccccc12
A549
  GI50: 23.3 µM
  TGI: 24.1 µM
  CC50: 25.2 µM
[1]
  inhibition: 52%
HeLa
  Activity: inactive
MDA-MB-231 [2]
  Activity: inactive
MDA-MB-231 [3]
  GI50: 23.5 µM
  TGI: 24.6 µM
  CC50: 25.7 µM
HT-29
  GI50: 22.4 µM
  LC50 (concentration killing 50% of cells): 25.2 µM
  TGI: 23.5 µM
[5]
  Activity: inactive

## COC(=O)[C@@H]1C[C@H]2c3ccccc3N3C(=N)C(C)(C)N1[C@@H]23
HeLa
  Activity: inactive
MDA-MB-231 [2]
  Activity: inactive
[5]
  Activity: inactive

## COC(=O)[C@@H]1C[C@]2(CC=C(C)C)c3ccccc3N3C(=N)[C@@H](Cc4ccccc4)N1[C@@H]32
A549
  GI50: 12 µM
  TGI: 24.1 µM
  CC50: 24.1 µM
[1]
  inhibition: 0%
HeLa
  Activity: inactive
MDA-MB-231 [2]
  Activity: inactive
MDA-MB-231 [3]
  GI50: 9.39 µM
  TGI: 24.1 µM
  CC50: 24.1 µM
HT-29
  GI50: > 100 µM
  LC50 (concentration killing 50% of cells): > 100 µM
  TGI: > 100 µM
[4]
  inhibition: 61%
[5]
  Activity: inactive

## COC(=O)[C@@H]1C[C@@]2(CC=C(C)C)c3ccccc3N3C(=N)[C@H](Cc4ccccc4)N1[C@H]32
A549
  GI50: 22.1 µM
  TGI: 24.1 µM
  CC50: 24.1 µM
[1]
  inhibition: 20%
HeLa
  Activity: inactive
MDA-MB-231 [2]
  Activity: inactive
MDA-MB-231 [3]
  GI50: > 100 µM
  TGI: > 100 µM
  CC50: > 100 µM
HT-29
  GI50: 20.2 µM
  LC50 (concentration killing 50% of cells): 24.1 µM
  TGI: 24.1 µM
[4]
  inhibition: 78%
[5]
  Activity: inactive

## COC(=O)[C@@H]1C[C@@]2(CC=C(C)C)c3ccccc3N3C(=N)[C@H](c4ccccc4)N1[C@H]32
A549
  GI50: > 100 µM
  TGI: > 100 µM
  CC50: > 100 µM
[1]
  inhibition: 13%
HeLa
  Activity: inactive
MDA-MB-231 [2]
  Activity: inactive
MDA-MB-231 [3]
  GI50: > 100 µM
  TGI: > 100 µM
  CC50: > 100 µM
HT-29
  GI50: > 100 µM
  LC50 (concentration killing 50% of cells): > 100 µM
  TGI: > 100 µM
[4]
  inhibition: 78%
[5]
  Activity: inactive
